Results on seven compounds are retold here after publication PMC3016090 (ChemMedChem, 2009).

Read-outs that look alike come from different tables or passages of the source. Marks after values point to notes of the source that are not given here.

Series [1] can be described thus: Brain tissue and serum drug levels in mice by LC/MS. The format is in vivo, mouse. Conditions: 1 mg-kg^−1 i.p.; for AUC in the brain: 2 h time-course, n = 3; for Cmax in brain tissue: single administration, n = 3 per timepoint.
Series [2] in a line: Stability in phosphate buffered saline at pH 7.4. The format is physicochemical. Particulars: PBS pH 7.4, 37 °C; for pH 7.4 (%), percent remaining after 24 h incubation: 1 μM compound. Put shortly:
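Test compound at 1 μM final (1% DMSO) in 10 mM PBS, pH 7.4, at 37 °C. Aliquots were taken at intervals and quantified by LC against calibration curves built in spiked PBS. Reported as percent remaining after 24 h.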

The target of series [3] is T1, FAAH (Mus musculus, UniProt O08914).
T1 sequence (O08914 1-579): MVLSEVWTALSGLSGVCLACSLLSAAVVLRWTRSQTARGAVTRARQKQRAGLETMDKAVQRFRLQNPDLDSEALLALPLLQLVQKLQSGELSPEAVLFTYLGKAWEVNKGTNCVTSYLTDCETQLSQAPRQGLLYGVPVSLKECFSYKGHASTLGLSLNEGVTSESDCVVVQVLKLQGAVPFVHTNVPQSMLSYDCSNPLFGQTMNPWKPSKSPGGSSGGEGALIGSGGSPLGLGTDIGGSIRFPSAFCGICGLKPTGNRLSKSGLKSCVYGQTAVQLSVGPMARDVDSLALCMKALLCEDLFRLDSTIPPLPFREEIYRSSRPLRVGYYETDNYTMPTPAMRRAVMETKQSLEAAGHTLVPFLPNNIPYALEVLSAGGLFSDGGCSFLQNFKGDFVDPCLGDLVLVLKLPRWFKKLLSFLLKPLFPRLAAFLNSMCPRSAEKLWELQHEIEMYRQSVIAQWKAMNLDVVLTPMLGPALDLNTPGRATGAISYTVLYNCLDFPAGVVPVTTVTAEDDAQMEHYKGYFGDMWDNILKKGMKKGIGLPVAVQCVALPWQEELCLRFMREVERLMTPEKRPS
As to the kind of experiment: Brain FAAH activity measured ex vivo after i.p. administration in mice. Conditions: for ID50 / Percent FAAH activity remaining at 1 mg-kg^−1 / inhibition of brain FAAH activity in vivo: mice; for ID50 / inhibition of brain FAAH activity in vivo: i.p.; for ID50: brain FAAH activity ex vivo; for Percent FAAH activity remaining at 1 mg-kg^−1: 1 mg-kg^−1 i.p., brain FAAH ex vivo, printed in ID50 column; for inhibition of brain FAAH activity in vivo: doses up to 1 mg-kg^−1; for ED50: mouse, ip, read-out: ID50. Put shortly: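 Mice received a single i.p. injection. Brains were frozen in liquid N2, thawed, homogenized in 10 vol ice-cold 50 mM Tris pH 7.5 with 0.32 M sucrose, and spun at 1000 x g for 10 min at 4 °C. Homogenate (50 μg protein) was incubated for 30 min at 37 °C in 50 mM Tris pH 7.5 with 0.05% fatty acid-free BSA and 10 μM anandamide plus [3H]-anandamide. Reactions were stopped with chloroform/methanol (1:1), and aqueous-layer radioactivity was scintillation counted.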

A further series in a line: Stability in rat plasma. The format is in vitro ADME. Particulars: for Rat Plasma t1/2: 80% rat plasma in PBS pH 7.4, 37 °C; for half-life at 1 μM: rat, pooled rat plasma diluted to 80% (vol/vol) with PBS, pH 7.4. Put shortly: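 Heparinized rat blood from cardiac puncture gave plasma (1,900 x g), pooled and diluted to 80% v/v with 100 mM PBS, pH 7.4. Test compound was added from a 100 μM DMSO stock and incubated at 37 °C with shaking. Timed samples were quenched in ice-cold acetonitrile, spun, and analysed by reversed-phase HPLC-UV against plasma calibration curves. Apparent t1/2 came from log-concentration-versus-time regression.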

Series [4] concerns the target T2, FAAH (Rattus norvegicus, UniProt P97612).
T2 sequence (P97612 1-579): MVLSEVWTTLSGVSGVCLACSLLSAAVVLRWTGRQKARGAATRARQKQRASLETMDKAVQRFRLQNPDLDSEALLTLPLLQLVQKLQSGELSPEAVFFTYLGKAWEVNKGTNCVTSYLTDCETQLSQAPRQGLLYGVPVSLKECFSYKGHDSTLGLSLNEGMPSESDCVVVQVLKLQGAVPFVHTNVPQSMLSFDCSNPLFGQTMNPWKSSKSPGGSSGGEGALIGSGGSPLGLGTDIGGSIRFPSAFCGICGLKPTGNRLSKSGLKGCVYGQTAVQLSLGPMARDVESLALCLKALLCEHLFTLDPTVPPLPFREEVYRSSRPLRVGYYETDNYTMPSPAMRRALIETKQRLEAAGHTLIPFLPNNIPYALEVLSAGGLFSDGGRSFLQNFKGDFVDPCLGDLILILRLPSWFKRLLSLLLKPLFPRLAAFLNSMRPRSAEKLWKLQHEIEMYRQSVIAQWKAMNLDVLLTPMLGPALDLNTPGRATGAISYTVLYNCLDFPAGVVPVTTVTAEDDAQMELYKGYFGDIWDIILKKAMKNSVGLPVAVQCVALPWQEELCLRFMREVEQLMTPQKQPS
As to the kind of experiment: FAAH activity in vitro, rat brain membranes, [3H]-anandamide hydrolysis. The series is classed as biochemical.

In the next series the test system is liver carboxylesterases. The series is classed as biochemical. Conditions: rat liver microsomes, 30, 100 and 300 nM. Put shortly: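 Commercial rat liver microsomes (2.5 μg) were preincubated with test compound for 30 min at room temperature. p-Nitrophenylacetate was then added (1 mM final). After 20 min, p-nitrophenol formation was read as absorbance at 405 nm.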

Where [5] appears, read: rat brain membranes, 10 μM anandamide, no pre-incubation.

For the compound `O=C(NC1CCCCC1)Oc1cccc(-c2ccccc2)c1` [Compound 1a], in series [1], the “AUC in the brain” value is recorded as 2589 ± 423 arbitrary units and the “Cmax in brain tissue” value is 74 ± 3 pmol/g. Also, the “pH 7.4 (%), percent remaining after 24 h incubation” value (“pH 7.4 (%), percent remaining” below) in series [2] came to 41.1 ± 1.1%. Also, at FAAH [3], the ID50 was found to be 0.81 mg/kg. For the same compound, the “Rat Plasma t1/2” value in “Stability in rat plasma” came out at 42.7 ± 3.7 min. Besides, inhibition on FAAH [4] (setting [5]) was half-maximal at 25.6 ± 2 nM (IC50).
Turning to `O=C(NCCCCc1ccccc1)Oc1cccc(-c2ccccc2)c1` [Compound 1b], the “pH 7.4 (%), percent remaining” value in series [2] worked out at 35.9 ± 2.7%. This compound registered an ID50 at FAAH [3] of 0.96 mg/kg. For the same compound, the “Rat Plasma t1/2” value in the series “Stability in rat plasma” stood at 6.6 ± 0.7 min. Moreover, in “Stability in rat plasma” (rat plasma, versus URB524), the “plasma t1/2, fold shorter than URB524” value is “approximately 6 fold”. Moreover, half-maximal inhibition on FAAH [4] (setting [5]) (IC50) required 9.4 ± 2.8 nM.
Consider `O=C(NCCCCCCCCc1ccccc1)Oc1cccc(-c2ccccc2)c1` [Compound 1c], for which, in series [2], the “pH 7.4 (%), percent remaining” value stood at 65.9 ± 3.1%. In addition, at FAAH [3], the “Percent FAAH activity remaining at 1 mg-kg^−1” value came out at 105% ^[b] and the “inhibition of brain FAAH activity in vivo” value was “completely inactive in vivo”. Further, the “Rat Plasma t1/2” value in the series “Stability in rat plasma” is 7.0 ± 0.1 min. The compound further displayed an IC50 against FAAH [4] (setting [5]) of 5.4 ± 0.5 nM. Also, the “in vitro FAAH potency relative to parent URB524 (times more potent)” value on FAAH [4] (ratio of IC50 versus URB524) is “approximately 5 fold”.
As for `NC(=O)c1cccc(-c2cccc(OC(=O)NC3CCCCC3)c2)c1` [Compound 1d], in series [1], the “AUC in the brain” value is on record as 6036 ± 899 arbitrary units and the “Cmax in brain tissue” value was found to be 226 ± 29 pmol/g. The “pH 7.4 (%), percent remaining” value in series [2] was found to be 40.2 ± 0.6%. Moreover, the ED50 at FAAH [3] was determined as 0.22 mg/kg. The compound further came in with a half-life at 1 μM in the series “Stability in rat plasma” of 33 ± 0.5 min.
For `NC(=O)c1cccc(-c2cccc(OC(=O)NCCCCCCCCc3ccccc3)c2)c1` [Compound 1f, 8-Phenyloctylcarbamic acid 3′-carbamoylbiphenyl-3-yl ester], the “drug levels in serum and brain after administration” value in series [1] is “little or no increase in drug levels in serum and brain”. Also, the “pH 7.4 (%), percent remaining” value in series [2] was found to be 42.8 ± 1.4%. Further, at FAAH [3], the “Percent FAAH activity remaining at 1 mg-kg^−1” value was 65%^b and the “inhibition of brain FAAH activity in vivo” value was “little or no”. The same compound displayed a half-life at 1 μM in the series “Stability in rat plasma” of 4 ± 0.1 min. The compound further came in with an IC50 on FAAH [4] of 0.26 ± 0.02 nM.
For `Nc1ccc(OC(=O)NC2CCCCC2)cc1-c1ccccc1` [Compound 1h, Cyclohexylcarbamic acid 6-aminobiphenyl-3-yl ester], in the series with liver carboxylesterases, the “effect on liver carboxylesterase activities compared to URB597” value is reported as “reduced effects on liver carboxylesterase activities”. The “pH 7.4 (%), percent remaining” value in series [2] is recorded as 89.0 ± 0.5%. Besides, the ED50 on FAAH [3] came out at 0.18 mg/kg. The compound further displayed a half-maximal inhibitory concentration (IC50) on FAAH [4] of 27.2 ± 4.8 nM.
Take `O=C(NC1CCCCC1)Oc1ccc([N+](=O)[O-])c(-c2ccccc2)c1` [Compound 1i, Cyclohexylcarbamic acid 6-nitrobiphenyl-3-yl ester]: the “pH 7.4, value expressed as t1/2” value in series [2] was 1.7 ± 0.1 ^[c] min. At FAAH [4], this compound showed an IC50 above 30000 nM.
